KCNQ1 act: potentiates or activates the human KCNQ1 potassium channel | B-score at 10 µM | 310,000 compounds, 0.35% hits | CHO-K1 KCNQ1, thallium flux FluxOR fluorescence; hits give high values | P51787;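 active = fluorescence ratio B-score, a plate-corrected score, at least three library SD, with initial intensity B-score within 5 SD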
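Medium – assay buffer, equal DMSO in all wells · Material – CHO-K1 cell line with stable KCNQ1 potassium channel expression · Signal – kinetic FluxOR thallium fluorescence, 10-s 1-Hz baseline, 110-s post-stimulus read · Compound – single concentration per compound, DMSO matched to controls · Schedule – 37 °C overnight plating, 90-min dark dye load, 20-min compound pretreatment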
KCNK3 inh: human KCNK3 channel inhibition, primary screen. O14649. CHO-KCNK3 thallium flux, FluxOR fluorescence; hits give low values. B-score at 10 µM. 340,000 compounds, 0.84% hits. AID 602410;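 active = B-score under library mean minus 4 SD, starting fluorescence ratio at most library mean plus 5 SD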;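 also: more negative B-score means stronger inhibition of thallium flux through KCNK3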
Target sequence (O14649 whole entry, looked up): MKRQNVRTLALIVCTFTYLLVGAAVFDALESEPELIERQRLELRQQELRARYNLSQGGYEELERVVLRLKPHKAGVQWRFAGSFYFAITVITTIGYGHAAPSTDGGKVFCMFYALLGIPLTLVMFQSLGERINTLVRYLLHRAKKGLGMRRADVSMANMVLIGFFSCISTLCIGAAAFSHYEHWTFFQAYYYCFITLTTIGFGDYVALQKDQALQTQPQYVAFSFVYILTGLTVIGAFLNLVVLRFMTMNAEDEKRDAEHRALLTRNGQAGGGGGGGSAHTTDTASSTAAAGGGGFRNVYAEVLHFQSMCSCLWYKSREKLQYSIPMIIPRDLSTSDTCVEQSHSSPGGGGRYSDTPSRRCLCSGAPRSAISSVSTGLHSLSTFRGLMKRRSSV
KCNQ1 inh: human KCNQ1 channel inhibition | B-score at 10 µM | AID 2642 | CHO-K1 KCNQ1, FluxOR thallium flux fluorescence; hits give high values | P51787 | 310,000 compounds, 1.3% hits;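 active = compounds whose thallium flux B-score, printed positive for inhibition, exceeds three library SD while starting fluorescence stays within three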;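 also: channel opened by potassium depolarization with thallium stimulus after 20 min compound exposure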
KCNK9 inh: blocks the human KCNK9 two-pore domain potassium channel; 310,000 compounds, 1.2% hits; HEK293 KCNK9, FluxOR thallium flux fluorescence; hits give low values; AID 488922; B-score at 10 µM;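 active = ratio B-score over 3 SD below the library mean, with starting fluorescence within 5 SD of its mean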;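 also: negative B-score means less thallium flux so channel inhibition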
hERG rescue: compounds protecting human hERG from proarrhythmic drug block; activation (rescue from dofetilide block), less the hit threshold, % at 10 µM; 310,000 compounds, 0.51% hits; CHO-hERG, FluxOR thallium flux, dofetilide IC70 present; Q12809;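 active = activation above the mean of controls blocked by dofetilide plus 5 SD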;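 also: thallium influx through hERG after potassium depolarization seen as dye fluorescence rise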
Kir21 block: blocks the mouse Kir2.1 inward-rectifier potassium channel | HEK293-Kir2.1, FluxOR thallium flux fluorescence; hits give low values | AID 1672 | P35561 | 310,000 compounds, 0.85% hits | B-score at 10 µM;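 active = fluorescence ratio B-score at or below minus 3 SD of library scores, with starting-brightness B-score within 2 SD, cut at about -4.2 in these data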;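 also: channel flux triggered by added potassium and thallium sulfate stimulus; B-score of peak minus minimum fluorescence over baseline after thallium stimulus; more negative B-score means stronger Kir2.1 block with less thallium influx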
KCNK9 block conf: human KCNK9 inhibitor confirmation. shares compounds with KCNK9 inh. HEK293 KCNK9 cells, FluxOR thallium flux fluorescence. inhibition, % at 10 µM. 4,900 compounds, 43% hits;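 active = thallium signal inhibited by more than 5 SD of the compound-free buffer control wells, on both duplicate plates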;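 also: 0% = assay buffer control wells without compound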
Kir21 sel: selectivity of KCNK9 modulators against mouse Kir2.1; 4,900 compounds, 4% hits; Kir2.1 cells, FluxOR thallium flux fluorescence; inhibition, % at 10 µM; shares compounds with KCNK9 inh; AID 492993;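 active = thallium signal drop more than 5 SD beyond the mean of the no-compound control wells, seen in both duplicate plates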;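 also: signal is fluorescence rise after thallium addition divided by baseline fluorescence; plate controls were assay buffer only for no effect and full block by chlorpromazine control for full effect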
HEK293 Tl ctr: second counter-screen for KCNK9 modulators: effect in non-induced cells | shares compounds with KCNK9 inh | non-induced KCNK9-HEK293, FluxOR thallium flux | inhibition, % at 10 µM | 4,900 compounds, 40% hits;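 active = thallium signal drop beyond 5 SD of the untreated control mean, on both duplicate plates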;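 also: plate controls were buffer only IC0 wells for no effect and SID17386958 at its maximal inhibitory level for full effect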
* hit, by the source's call; i = inactive; . = no result shown. Sampled rows, rich in hits. Any-hit rate of the full collection: about 3.7%.

SMILES | KCNQ1 act | KCNK3 inh | KCNQ1 inh | KCNK9 inh | hERG rescue | Kir21 block | KCNK9 block conf | Kir21 sel | HEK293 Tl ctr
Clc1ccc(C2[C@H]3CN(Cc4cccnc4)[C@H](c4ccccc4)C34CC2(c2ccccc2)C4)cn1 (stereo partly drawn) | i | i | i | -9.8* | -6 | -1.1 | 30%* | i | 35%*
Cc1nc2cc(-c3cccc(F)c3)nn2c(C)c1CCC(=O)NC(C)CCc1ccco1 (stereo not drawn) | i | i | i | i | -4 | 2.3 | . | . | .
CN(CCCC1CCCC1)C(=O)c1cc(COc2ccc(F)cc2F)on1 | i | i | i | i | -13 | -1.6 | i | i | i
O=C(NCc1ccc(F)cc1)C1CCN(S(=O)(=O)c2cccc3nonc23)CC1 | i | i | i | i | -8 | -0.12 | . | . | .
C=C(C)C(=O)N1CCN(C(=O)C(=C)C)c2ccccc21 | . | i | . | . | . | . | . | . | .
Cc1ccc(NC(=O)CSc2ccccc2NC(=O)c2ccccc2Cl)cc1Cl | i | i | i | -9.7* | -9 | 0.16 | 56%* | i | i
Clc1ccc(SCCOCCN2CCc3ccccc3C2)cc1 | i | i | i | i | -9 | -8.5* | i | i | i
CC(C)C(C)NC(=O)COc1ccc(-c2ccccc2)cc1 (stereo not drawn) | i | i | i | -9.9* | -10 | -0.04 | 34%* | i | i
CCCn1c(SCC(=O)N2c3ccccc3CC2C)n[nH]c1=O (stereo not drawn) | . | i | . | . | . | . | . | . | .
Cc1c(NC(=O)CSc2nnc(C(C)N(C)C)n2-c2ccccc2)c(=O)n(-c2ccccc2)n1C (stereo not drawn) | . | i | . | . | . | . | . | . | .
Cc1ccc2sc(C)cc(=O)c2c1 | . | i | . | . | . | . | . | . | .
CCCNC(=O)c1ccc(N2CCC3(CC2)CC(c2ccccc2)=NO3)c([N+](=O)[O-])c1 | i | i | i | i | -7 | 0.19 | . | . | .
Cn1c(=O)c2c(O)c([N+](=O)[O-])c(=O)n(C)c2n(C)c1=O | i | i | i | i | -9 | 2 | . | . | .
Cc1occc1C(=O)Nc1cccc(C(F)(F)F)c1 | i | i | i | -9.3* | -14 | 0.03 | 48%* | i | 24%*
CCOc1ccc(C(=O)NCCCN2CCOCC2)cc1OCC | i | i | i | i | -11 | 0.54 | . | . | .
CCC1SC2=NC(C)=C(C(=O)OCC(C)C)C(/C=C/c3ccccc3OC)N2C1=O (stereo not drawn) | i | i | i | i | -15 | -2.1 | 32%* | i | 47%*
CCOC(=O)N(Cc1ccccc1)Cc1ccc(C(=O)N[C@@H](Cc2ccccc2)C(=O)O)cc1 | i | i | i | i | -5 | -1.3 | . | . | .
O=C(NCCOc1ccc(Cl)cc1)C1CC(=O)N(c2ccc3c(c2)OCCO3)C1 (stereo not drawn) | . | i | . | . | . | . | . | . | .
COc1cc(NCCCn2cnc3c(OCc4ccccc4)ncnc32)cc(OC)c1OC | . | i | . | . | . | . | . | . | .
Cc1cc(C)cc(-n2cccc2/C=C2/C(=N)N3C(=NC2=O)SN=C3S(C)(=O)=O)c1 | i | i | 10* | i | -19 | 0.23 | i | i | i
O=c1c(Cc2ccc(F)cc2)c(O)ccn1Cc1cccc(Cl)c1 | i | i | i | i | -7 | -0.26 | . | . | .
O=C(c1cnn2c(C(F)(F)F)cc(-c3ccccc3)nc12)N1CCCCC1c1cccnc1 (stereo not drawn) | i | i | i | i | -3 | 0.01 | . | . | .
O=C(Nc1nnc(-c2ccc3c(c2)CCCC3)o1)c1ccccc1 | 33* | i | i | i | -9 | 0.95 | i | i | i
Cc1cc(Br)cc(Br)c1OCC(=O)NNC(=O)c1ccoc1C | i | i | i | i | -4 | -1.7 | . | . | .
O=C1OC[C@H]2CCCN2C(=O)[C@@H](CC(=O)N(CCO)Cc2ccccc2)C/C=C\CC[C@H]1Cc1ccc(F)cc1 | . | i | . | . | . | . | . | . | .
SMILES | KCNQ1 act | KCNK3 inh | KCNQ1 inh | KCNK9 inh | hERG rescue | Kir21 block | KCNK9 block conf | Kir21 sel | HEK293 Tl ctr
CCOC(=O)c1[nH]cnc1C(=O)Nc1ccccc1OC | i | i | i | i | -17 | -1.7 | . | . | .
N#Cc1c(-c2ccccc2)nc(SCC(=O)NC2CCCCC2)[nH]c1=O | i | i | i | i | -10 | 0.92 | . | . | .
COc1cccc(SCc2noc(C(=O)NCCC(C)C)c2C(=O)NCCC(C)C)c1 | i | i | i | i | -13 | -0.67 | i | i | i
COc1cc(Cl)c(C)cc1NC(=O)CSc1cc(Cl)ccc1Cl | i | i | i | -9.8* | -25 | -0.34 | 56%* | i | 44%*
O=C(C=Cc1ccc2c(c1)OCO2)c1ccccc1 | . | i | . | . | . | . | . | . | .
O=C(NCCCn1ccnc1)c1cc(S(=O)(=O)N2CCOCC2)c(Cl)cc1Cl | i | i | i | i | -7 | -0.6 | . | . | .
CCc1ccc(S(=O)(=O)NCCc2csc(-c3ccccc3)n2)s1 | i | i | i | -10* | -10 | -4.5* | 50%* | 38%* | 39%*
Cc1ccc(S(=O)(=O)N2CCN(C(=O)COC(=O)COc3ccccc3C(C)C)CC2)c(C)c1 | . | i | . | . | . | . | . | . | .
NS(=O)(=O)c1cccc(NC(=O)COC(=O)c2ccc(S(=O)(=O)N3CCOCC3)cc2)c1 | . | i | . | . | . | . | . | . | .
C(=C\c1ccco1)/C1=NN(c2ccccc2)C(c2ccco2)C1 (stereo not drawn) | i | i | i | i | -15 | -2.1 | . | . | .
CC(=O)N1c2ccc(S(=O)(=O)N3CCC(C(=O)Nc4cccc(Cl)c4)CC3)cc2CC1C (stereo not drawn) | i | i | i | i | -5 | -0.08 | . | . | .
CCCC(=O)N(CCN(Cc1ccccc1)C(=O)CCC)Cc1ccccc1 | i | i | i | i | -12 | -2.1 | . | . | .
Cc1cccc2sc(NNC(=O)c3ccc(S(=O)(=O)N4CCc5ccccc5C4)cc3)nc12 | i | i | i | i | -4 | 0.03 | i | i | i
